# pIC50: −log10 of the molar value.
# Tests used:
# Assay type in all cases: functional
# [1] = Inhibitory activity against lipid peroxidation of egg-phosphatidylcholine (PC) liposome caused by water-soluble radical initiator [2,2'-azobis(2-amidinopropane) dihydrochloride] (AAPH)
# Procedure, shortened: (§1)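 Egg PC liposome peroxidation driven by water-soluble initiator AAPH (0.21 M aqueous stock, 150 µl) with sample in DMSO; 37°C for 20 min, capped tube. TBA reagent (0.375% TBA, 15% TCA, 0.25 N HCl) added, 100°C 15 min, cooled, spun; thiobarbituric acid reactive substances measured at 535 nm to give IC50.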
# [2] = Inhibitory activity against lipid peroxidation of egg-phosphatidylcholine (PC) liposome caused by lipid-soluble radical initiator [2,2'-azobis(2,4- dimethylvaleronitrile] (AMVN)
# Procedure, shortened: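 Egg PC liposomes (0.65 ml) incubated with sample in DMSO plus AMVN (8 mM DMSO stock) and water, 37°C, 20 min, capped tube. Stopped with thiobarbituric acid/trichloroacetic acid/HCl, heated 100°C 15 min, ice-cooled, centrifuged; TBARS in supernatant read at 535 nm. IC50 against lipid peroxidation.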
# [3] = Inhibitory activity against lipid peroxidation of egg-phosphatidylcholine (PC) liposome caused by water-soluble radical initiator [2,2'-azobis(2-amidinopropane) dihydrochloride] (AAPH); strongly aggregated and precipitated the lipids, hence not eva luated; procedure, shortened: as §1
Compound,pIC50 [1],pIC50 [2],IC50 [3]
C=CCSCc1c(O)c(CSCC=C)c2c(c1O)C[C@@H](OC(=O)c1cc(O)c(O)c(O)c1)[C@@H](c1cc(O)c(O)c(O)c1)O2,4.94,< 3.30,–
CCCCCCCCCCCCCCCCCCNC(=O)Oc1c(O)cc(C(=O)O[C@@H]2Cc3c(O)cc(O)cc3O[C@@H]2c2cc(O)c(O)c(O)c2)cc1O,4.61,4.66,–
CCCCCCCCSCc1c(O)c(CSCCCCCCCC)c2c(c1O)[C@H](SCCO)[C@@H](OC(=O)c1cc(O)c(O)c(O)c1)[C@@H](c1cc(O)c(O)c(O)c1)O2,5.06,4.22,–
CCCCCCCCCCCCCCCCCCSCc1c(O)c(CSCCCCCCCCCCCCCCCCCC)c2c(c1O)C[C@@H](OC(=O)c1cc(O)c(O)c(O)c1)[C@@H](c1cc(O)c(O)c(O)c1)O2,–,–,No effect
CCCCCCCCSCc1c(O)c(CSCCCCCCCC)c2c(c1O)C[C@@H](OC(=O)c1cc(O)c(O)c(O)c1)[C@@H](c1cc(O)c(O)c(O)c1)O2,5.10,4.22,–
CCCCCCCCCCCCCCCCSCc1c(O)c(CSCCCCCCCCCCCCCCCC)c2c(c1O)C[C@@H](OC(=O)c1cc(O)c(O)c(O)c1)[C@@H](c1cc(O)c(O)c(O)c1)O2,–,–,No effect
CCCCCCCCOC(=O)c1cc(O)c(O)c(O)c1 [OCTYL_GALLATE],4.73,3.73,–
O=C(O[C@@H]1Cc2c(O)cc(O)cc2O[C@@H]1c1cc(O)c(O)c(O)c1)c1cc(O)c(O)c(O)c1 [EPIGALOCATECHIN GALLATE],4.68,< 3.30,–
CCCCCCCCSCc1c(O)c(CSCCCCCCCC)c2c(c1O)[C@H](SCCCCCCCC)[C@@H](OC(=O)c1cc(O)c(O)c(O)c1)[C@@H](c1cc(O)c(O)c(O)c1)O2,3.87,4.71,–
Cc1c(C)c2c(c(C)c1O)CC[C@@](C)(CCC[C@H](C)CCC[C@H](C)CCCC(C)C)O2 [ALPHA-TOCOPHEROL],4.39,5.23,–
O=C(O[C@@H]1Cc2c(O)c(CSCc3ccccc3)c(O)c(CSCc3ccccc3)c2O[C@@H]1c1cc(O)c(O)c(O)c1)c1cc(O)c(O)c(O)c1,5.02,3.36,–
COC(=O)CSCc1c(O)c(CSCC(=O)OC)c2c(c1O)C[C@@H](OC(=O)c1cc(O)c(O)c(O)c1)[C@@H](c1cc(O)c(O)c(O)c1)O2,4.92,< 3.30,–
O=C(O[C@H]1[C@@H](c2cc(O)c(O)c(O)c2)Oc2cc(O)cc(O)c2[C@@H]1SCCO)c1cc(O)c(O)c(O)c1,4.69,< 3.30,–

# — ChEMBL document CHEMBL1131544, “Synthesis and antioxidant activity of novel amphipathic derivatives of tea polyphenol” (Bioorg Med Chem Lett, 1998)
